Source: ChEMBL document CHEMBL1177753, “Cytotoxic bisbenzylisoquinoline alkaloids from the roots of Cyclea racemosa” (J Nat Prod, 2010)

Key:
Assay type in all cases: functional, cell-based
A2780 = experiment: Cytotoxicity against human A2780 cells after 3 days by MTT assay; details: A2780, 72 h
In short: (§1)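 Human tumor cells grown in RPMI-1640 with 5% fetal bovine serum. Freshly trypsinized cells seeded at 5000 cells per well in 96-well plates. Compounds added from DMSO-diluted stock. After three days of culture, attached cells stained with MTT, bound dye solubilized, absorbance read at 540 nm. IC50 taken as the concentration giving 50% growth inhibition, averaged from triplicate determinations.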

HCT-8 = experiment: Cytotoxicity against human HCT8 cells after 3 days by MTT assay; details: HCT-8, 72 h; in short: as §1
Bel-7402 = experiment: Cytotoxicity against human Bel7402 cells after 3 days by MTT assay; details: Bel-7402, 72 h; in short: as §1

`COc1cc2c3cc1Oc1cc(ccc1O)C[C@@H]1c4c(cc(OC)c5c4Oc4ccc(cc4CO5)C[C@H]3N(C)CC2)CCN1C` [RACEMOSIDINE A] gave an IC50 (A2780) of 6.7 µM, an IC50 (HCT-8) of 2.8 µM and an IC50 (Bel-7402) of 6.09 µM.

Work on `COc1cc2c3cc1Oc1cc(ccc1O)C[C@H]1c4c(cc(OC)c(OC)c4Oc4ccc(cc4)C[C@H]3N(C)CC2)CCN1C` [RACEMOSIDINE B] yielded an IC50 (A2780) of over 10 µM, an IC50 (HCT-8) of 9.72 µM and an IC50 (Bel-7402) of 4.62 µM.

With `CC(=O)O[C@H]1C(=O)[C@@]2(C)[C@H]([C@H](OC(=O)c3ccccc3)[C@]3(O)C[C@H](OC(=O)[C@H](O)[C@@H](NC(=O)c4ccccc4)c4ccccc4)C(C)=C1C3(C)C)[C@]1(OC(C)=O)CO[C@@H]1C[C@@H]2O` [PACLITAXEL] the IC50 (A2780) was 0.65 µM, the IC50 (HCT-8) was 0.67 µM and the IC50 (Bel-7402) was 1.8 µM.

In the case of `COc1cc2c3cc1Oc1c(O)c(OC)cc4ccnc(c14)Cc1ccc(cc1)Oc1cc(ccc1O)C[C@H]3N(C)CC2` [RACEMOSININE B], the IC50 (A2780) is reported as over 10 µM, the IC50 (HCT-8) is reported as over 10 µM and the IC50 (Bel-7402) is reported as over 10 µM.

Work on `COc1cc2c3cc1Oc1c(O)c(OC)cc4ccnc(c14)Cc1ccc(cc1)Oc1cc(ccc1O)C[C@H]3[N+](C)([O-])CC2` (stereo partly drawn) [RACEMOSININE C] yielded an IC50 (A2780) of over 10 µM, an IC50 (HCT-8) of over 10 µM and an IC50 (Bel-7402) of over 10 µM.

With `COc1ccc2cc1Oc1cc3c(cc1OC)CCN(C)[C@@H]3Cc1ccc(cc1)Oc1c(OC)c(O)cc3c1[C@H](C2)N(C)CC3` [RACEMOSIDINE C] the IC50 (A2780) was over 10 µM, the IC50 (HCT-8) was 6.04 µM and the IC50 (Bel-7402) was 7.53 µM.
